Calls of active or inactive are those of the source. The rule behind the calls is not given here.
Assays:
Rattus norvegicus [1] = experiment: Reduction in amyloid beta 42 production in Sprague-Dawley rat plasma at 30 mg/kg, po measured after 3 to 4 hrs by ELISA relative to control; assay type: functional
How it was run: (§1)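 Nonfasted 6-week-old male SD rats (n = 4 or 5) given a single oral dose of 10 or 30 mg/kg in 0.5% (w/v) methylcellulose. Blood and brain were taken under isoflurane 3 h post-dose (4 h for some entries). Hippocampus was sonicated in 10 volumes of TBS pH 7.4 with protease inhibitors and spun at 100,000g, 4 °C, 1 h. Aβx-42 in supernatant and plasma measured by ELISA; Student's t-test vs vehicle.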

Rattus norvegicus [2] = experiment: Reduction in amyloid beta 42 production in Sprague-Dawley rat brain at 30 mg/kg, po measured after 3 to 4 hrs by ELISA relative to control; assay type: functional; how it was run: as §1
Gamma-secretase = experiment: Inhibition of gamma-secretase in human SK-N-BE cells assessed as decrease in amyloid beta 42 production treated for 6 hrs by ELISA; assay type: cell-based
How it was run: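 SK-N-BE(2) human neuroblastoma cells grown in RPMI1640 with 10% FBS and penicillin/streptomycin, plated in 96-well plates overnight, then exposed to a range of drug concentrations in 0.5% DMSO for 6 h. Medium Aβ1-42 was measured by sandwich ELISA (44A3 capture, biotin-82E1 detection, streptavidin-HRP, TMB). Total Aβ was measured by ELISA kit. Mean of two wells.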

[3] = Intrinsic clearance in rat liver microsomes at 0.2 uM incubated upto 45 mins by LC/MS-MS analysis; assay type: ADME, Microsome; conditions: for CLint scaled at 0.2 µM: liver microsomes
How it was run: (§2)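 Test compound at 0.2 μM incubated at 37 °C with pooled rat or mouse liver microsomes (0.2 mg protein/mL), 1 mM NADPH and 0.1 mM EDTA in 100 mM Na+-K+ phosphate, pH 7.4. Samples taken at 0, 15, 30 and 45 min; compound/internal-standard peak areas measured by LC-MS/MS to calculate CLint (mL/min/kg). Mean of duplicate experiments.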

[4] = Drug concentration in brain of Sprague-Dawley rat at 30 mg/kg, po measured after 3 hrs by LC/MS-MS analysis; assay type: ADME, organism-based; conditions: in vivo
How it was run: (§3)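 Nonfasted 6-week-old male SD rats (n = 2 or 3) received a single oral dose of 10 or 30 mg/kg as a suspension in 0.5% (w/v) methylcellulose. Plasma and brain were sampled 3 h post-dose, proteins were precipitated with acetonitrile, and drug was quantified by LC-MS/MS. Values are the mean of two or three rats. The brain/plasma ratio was taken from these concentrations.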

[5] = Intrinsic clearance in mouse liver microsomes at 0.2 uM incubated upto 45 mins by LC/MS-MS analysis; assay type: ADME, Microsome; how it was run: as §2
[6] = Ratio of drug concentration in plasma of Sprague-Dawley rat at 30 mg/kg, po to IC50 of gamma-secretase in human SK-N-BE cells; assay type: ADME, organism-based; conditions: in vivo
[7] = Ratio of drug concentration in brain to blood of Sprague-Dawley rat at 30 mg/kg, po measured after 3 hrs by LC/MS-MS analysis; assay type: ADME, organism-based; conditions: brain and blood; how it was run: as §3
[8] = Drug concentration in plasma of Sprague-Dawley rat at 30 mg/kg, po measured after 3 hrs by LC/MS-MS analysis; assay type: ADME, organism-based; how it was run: as §3
[9] = Ratio of drug concentration in brain of Sprague-Dawley rat at 30 mg/kg, po to IC50 of gamma-secretase in human SK-N-BE cells; assay type: ADME, organism-based; conditions: in vivo
Cytochrome P450 2C9 = Cytochrome P450 2C9 (Homo sapiens, UniProt P11712); experiment: Inhibition of human recombinant CYP2C9 assessed as reduction in metabolite formation using MFC as substrate incubated for 30 mins by fluorescence assay; assay type: ADME
Sequence of Cytochrome P450 2C9 (P11712 whole entry): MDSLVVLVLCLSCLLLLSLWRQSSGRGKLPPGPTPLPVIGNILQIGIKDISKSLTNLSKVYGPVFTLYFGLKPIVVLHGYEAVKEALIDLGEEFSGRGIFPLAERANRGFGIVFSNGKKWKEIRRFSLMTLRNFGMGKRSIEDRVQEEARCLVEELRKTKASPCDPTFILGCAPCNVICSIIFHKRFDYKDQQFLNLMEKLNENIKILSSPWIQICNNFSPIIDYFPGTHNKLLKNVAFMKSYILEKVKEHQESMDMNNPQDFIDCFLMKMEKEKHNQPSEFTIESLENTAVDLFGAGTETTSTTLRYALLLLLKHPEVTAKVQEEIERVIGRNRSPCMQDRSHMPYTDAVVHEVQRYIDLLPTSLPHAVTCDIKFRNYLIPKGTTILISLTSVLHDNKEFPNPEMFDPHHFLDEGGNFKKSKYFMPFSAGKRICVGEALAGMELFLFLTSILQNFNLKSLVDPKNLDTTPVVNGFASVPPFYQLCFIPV
How it was run: (§4)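 Recombinant human CYP with co-factors, fluorogenic substrate, potassium phosphate buffer pH 7.4 and test compound at 0.31–20 μM, incubated at 37 °C. Substrates and incubation times: CYP1A2, 5 μM CEC, 20 min; CYP2C9, 75 μM MFC, 30 min; CYP2C19, 25 μM CEC, 20 min; CYP2D6, AMMC, 20 min. Stopped with Tris base/acetonitrile; metabolite read by fluorescence. IC50 is the mean of duplicates.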

Cytochrome P450 2D6 = Cytochrome P450 2D6 (Homo sapiens, UniProt P10635); experiment: Inhibition of human recombinant CYP2D6 assessed as reduction in metabolite formation using AMMC as substrate incubated for 20 mins by fluorescence assay; assay type: ADME; how it was run: as §4
Sequence of Cytochrome P450 2D6 (P10635 whole entry): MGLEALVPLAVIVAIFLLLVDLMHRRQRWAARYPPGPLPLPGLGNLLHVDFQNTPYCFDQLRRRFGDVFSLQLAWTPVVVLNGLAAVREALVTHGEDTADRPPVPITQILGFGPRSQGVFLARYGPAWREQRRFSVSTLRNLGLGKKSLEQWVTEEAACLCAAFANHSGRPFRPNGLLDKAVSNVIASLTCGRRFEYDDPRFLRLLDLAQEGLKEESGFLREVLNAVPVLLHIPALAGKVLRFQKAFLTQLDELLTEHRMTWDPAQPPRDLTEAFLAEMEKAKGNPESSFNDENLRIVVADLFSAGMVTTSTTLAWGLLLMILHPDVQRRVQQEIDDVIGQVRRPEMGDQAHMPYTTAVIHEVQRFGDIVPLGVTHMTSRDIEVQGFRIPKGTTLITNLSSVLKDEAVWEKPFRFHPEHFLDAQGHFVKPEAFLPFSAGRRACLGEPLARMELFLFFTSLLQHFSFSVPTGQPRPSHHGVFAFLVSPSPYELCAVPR

[10] = Ratio of drug concentration in brain of Sprague-Dawley rat at 10 mg/kg, po to IC50 of gamma-secretase in human SK-N-BE cells; assay type: ADME, organism-based; conditions: in vivo
Rattus norvegicus [11] = experiment: Reduction in amyloid beta 42 production in Sprague-Dawley rat plasma at 10 mg/kg, po measured after 3 to 4 hrs by ELISA relative to control; assay type: functional; how it was run: as §1
Mus musculus = experiment: Antialzheimer activity in transgenic Tg2576 mouse assessed as improvement of spatial memory impairment at 2 and 6 mg/kg, po administered daily for 8 weeks measured after 3 hrs on day 8 by Y-maze test; assay type: functional, organism-based; conditions: in the assay text read “8 days” for “8 weeks”
How it was run: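 Female Tg2576 mice, 6 months old, nonfasted (n = 5 or 6), dosed orally once daily for 8 days at 0.6, 2.0, 6.0 or 20 mg/kg as a suspension in 0.5% methyl cellulose. Three hours after the day-8 dose, each mouse started at the end of one arm of a three-arm Y-maze and explored freely for 8 min. Spontaneous alternation was scored; animals with <10 total arm entries were excluded. Student's t-test vs vehicle.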

[12] = Ratio of drug concentration in brain to blood of Sprague-Dawley rat at 10 mg/kg, po measured after 3 hrs by LC/MS-MS analysis; assay type: ADME, organism-based; conditions: brain and blood; how it was run: as §3
Cytochrome P450 1A2 = molecular target: T1, Cytochrome P450 1A2 (Homo sapiens, UniProt P05177); experiment: Inhibition of human recombinant CYP1A2 assessed as reduction in metabolite formation using CEC as substrate incubated for 20 mins by fluorescence assay; assay type: ADME; how it was run: as §4
T1 sequence (P05177 whole entry): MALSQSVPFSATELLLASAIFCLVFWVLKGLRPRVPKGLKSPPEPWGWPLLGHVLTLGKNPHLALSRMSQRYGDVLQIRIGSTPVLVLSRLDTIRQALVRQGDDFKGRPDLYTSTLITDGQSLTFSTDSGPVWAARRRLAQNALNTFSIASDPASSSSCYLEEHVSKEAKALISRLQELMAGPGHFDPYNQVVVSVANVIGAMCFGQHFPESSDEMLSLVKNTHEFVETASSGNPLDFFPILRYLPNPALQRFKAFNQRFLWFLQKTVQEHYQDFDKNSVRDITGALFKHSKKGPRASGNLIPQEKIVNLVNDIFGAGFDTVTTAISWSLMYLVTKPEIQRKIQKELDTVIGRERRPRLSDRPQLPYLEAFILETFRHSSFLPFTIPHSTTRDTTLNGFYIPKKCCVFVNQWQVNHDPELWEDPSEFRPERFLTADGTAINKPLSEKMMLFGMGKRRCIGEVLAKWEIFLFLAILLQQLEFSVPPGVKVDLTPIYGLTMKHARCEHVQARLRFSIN

CYP3A4 [13] = molecular target: T2, CYP3A4 (Homo sapiens, UniProt P08684); experiment: Inhibition of CYP3A4 in human liver microsome assessed as enzyme residual activity pre-incubated for 30 min followed by midazolam addition incubated for 20 mins by LC-MS/MS analysis relative to control; assay type: ADME; conditions: liver microsomes, probe midazolam, read-out: INH
T2 sequence (P08684 whole entry): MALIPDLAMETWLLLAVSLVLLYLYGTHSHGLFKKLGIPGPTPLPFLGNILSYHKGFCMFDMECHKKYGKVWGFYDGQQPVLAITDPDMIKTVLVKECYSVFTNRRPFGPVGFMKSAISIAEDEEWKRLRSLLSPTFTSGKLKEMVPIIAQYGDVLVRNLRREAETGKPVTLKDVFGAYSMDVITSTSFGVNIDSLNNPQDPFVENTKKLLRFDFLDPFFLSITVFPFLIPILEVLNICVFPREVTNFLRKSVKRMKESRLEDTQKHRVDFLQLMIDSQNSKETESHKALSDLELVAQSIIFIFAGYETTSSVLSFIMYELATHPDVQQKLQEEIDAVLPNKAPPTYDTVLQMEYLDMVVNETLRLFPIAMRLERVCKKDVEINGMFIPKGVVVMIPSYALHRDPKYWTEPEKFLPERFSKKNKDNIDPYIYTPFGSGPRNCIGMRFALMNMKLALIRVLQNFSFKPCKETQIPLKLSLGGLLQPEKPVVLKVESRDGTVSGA
How it was run: (§5)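 Human liver microsomes at 0.1 mg protein/mL with 1 mM NADPH, 0.1 mM EDTA, 100 mM Na+-K+ phosphate pH 7.4 and 5 μM test compound, preincubated 0 or 30 min at 37 °C. Started with 1.5 μM midazolam, run 20 min, stopped with 80% acetonitrile containing internal standard. Peak-area ratios with compound vs without gave residual activity; mean of duplicates.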

Rattus norvegicus [14] = experiment: Reduction in amyloid beta 42 production in Sprague-Dawley rat brain at 10 mg/kg, po measured after 3 to 4 hrs by ELISA relative to control; assay type: functional; how it was run: as §1
[15] = Drug concentration in brain of Sprague-Dawley rat at 10 mg/kg, po measured after 3 hrs by LC/MS-MS analysis; assay type: ADME, organism-based; conditions: in vivo; how it was run: as §3
CYP3A4 [16] = molecular target: T2, CYP3A4; experiment: Inhibition of CYP3A4 in human liver microsome assessed as enzyme residual activity pre-incubated for 0 min followed by midazolam addition incubated for 20 mins by LC-MS/MS analysis relative to control; assay type: ADME; conditions: liver microsomes, probe midazolam, read-out: INH; how it was run: as §5
[17] = Drug concentration in plasma of Sprague-Dawley rat at 10 mg/kg, po measured after 3 hrs by LC/MS-MS analysis; assay type: ADME, organism-based; how it was run: as §3
[18] = Ratio of drug concentration in plasma of Sprague-Dawley rat at 10 mg/kg, po to IC50 of gamma-secretase in human SK-N-BE cells; assay type: ADME, organism-based; conditions: in vivo
Cytochrome P450 2C19 = Cytochrome P450 2C19 (Homo sapiens, UniProt P33261); experiment: Inhibition of human recombinant CYP2C19 assessed as reduction in metabolite formation using CEC as substrate incubated for 20 mins by fluorescence assay; assay type: ADME; how it was run: as §4
Sequence of Cytochrome P450 2C19 (P33261 whole entry): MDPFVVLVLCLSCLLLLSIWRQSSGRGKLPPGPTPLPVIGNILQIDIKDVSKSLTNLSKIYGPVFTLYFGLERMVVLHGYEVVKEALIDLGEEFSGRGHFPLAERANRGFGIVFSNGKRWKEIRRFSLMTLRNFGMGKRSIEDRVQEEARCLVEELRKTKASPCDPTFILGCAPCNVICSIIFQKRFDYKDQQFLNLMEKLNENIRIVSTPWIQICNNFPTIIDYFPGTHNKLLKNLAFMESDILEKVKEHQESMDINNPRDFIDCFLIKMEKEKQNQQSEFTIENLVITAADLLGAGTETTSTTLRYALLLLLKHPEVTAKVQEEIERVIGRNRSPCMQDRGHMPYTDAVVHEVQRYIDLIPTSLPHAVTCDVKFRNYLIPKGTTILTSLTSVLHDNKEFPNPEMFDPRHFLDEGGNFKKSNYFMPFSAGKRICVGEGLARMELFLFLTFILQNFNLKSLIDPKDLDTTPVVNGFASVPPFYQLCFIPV

SMILES: CCNC(=O)c1ccc(-c2c(C)nc3c(OCc4ccc(-c5ccc(C(F)(F)F)cc5)cc4)cccn23)cn1.Cl
- inhibition in vivo at 30 mg/kg (Rattus norvegicus [1]): 40%
- inhibition in vivo at 30 mg/kg (Rattus norvegicus [2]): 4%
- IC50 (Gamma-secretase): 0.21 µM
- CLH ([3]; microsomes, 0.75 h, 0.2 µM): Stable

SMILES: CCNC(=O)c1ccc(-c2c(C)nc3c(OCc4ccc(-c5ccccc5)cc4)cccn23)cn1.Cl
- inhibition in vivo at 30 mg/kg (Rattus norvegicus [1]): 28%
- inhibition in vivo at 30 mg/kg (Rattus norvegicus [2]): 13%
- Ct [4]: 2.1 nmol/g
- CLint scaled at 0.2 µM [5]: 227 mL/min/kg
- Ratio [6]: 75
- CLint scaled at 0.2 µM [3]: 835 mL/min/kg
- Kp at 3 h [7]: 0.3
- concentration at 3 h [8]: 6.8 µM
- Ratio [9]: 23

SMILES: CCN1Cc2cc(-c3c(C)nc4c(OCc5ccc(-c6ccc(F)cc6)cc5)cccn34)ccc2C1=O
- inhibition in vivo at 30 mg/kg (Rattus norvegicus [1]): 59%
- inhibition in vivo at 30 mg/kg (Rattus norvegicus [2]): 10%
- IC50 (Gamma-secretase): 0.092 µM
- CLint scaled at 0.2 µM [3]: 345 mL/min/kg

SMILES: CCNC(=O)c1ccc(-c2c(C)nc3c(OCc4ccc(-c5cccc(C(F)(F)F)c5)cc4)cccn23)cn1
- inhibition in vivo at 30 mg/kg (Rattus norvegicus [1]): 62%
- inhibition in vivo at 30 mg/kg (Rattus norvegicus [2]): 15%
- IC50 (Gamma-secretase): 0.061 µM
- CLint scaled at 0.2 µM [3]: 38 mL/min/kg

SMILES: CNC(=O)c1ccc(-c2c(C)nc3c(OCc4ccc(-c5ccc(F)cc5)cc4F)cccn23)cn1.Cl
- inhibition in vivo at 30 mg/kg (Rattus norvegicus [1]): 77%
- IC50 (Cytochrome P450 2C9): > 10 µM
- IC50 (Cytochrome P450 2D6): > 10 µM
- inhibition in vivo at 30 mg/kg (Rattus norvegicus [2]): 42%
- Ratio [10]: 51
- Ct [4]: 3.5 nmol/g
- inhibition in vivo at 10 mg/kg (Rattus norvegicus [11]): 63%
- Ratio [6]: 561
- IC50 (Gamma-secretase): 0.029 µM
- CLint scaled at 0.2 µM [3]: 115 mL/min/kg
- Kp at 3 h [7]: 0.23
- Activity (Mus musculus): Active
- Kp at 3 h [12]: 0.27
- IC50 (Cytochrome P450 1A2): > 10 µM
- activity at 20 min (CYP3A4 [13]): 104%
- inhibition in vivo at 10 mg/kg (Rattus norvegicus [14]): 23%
- Ct [15]: 1.5 nmol/g
- activity at 20 min (CYP3A4 [16]): 109%
- concentration at 3 h [17]: 5.7 µM
- concentration at 3 h [8]: 16 µM
- Ratio [9]: 121
- Ratio [18]: 196
- IC50 (Cytochrome P450 2C19): > 10 µM

SMILES: CCn1oc2cc(-c3c(C)nc4c(OCc5ccc(-c6ccc(F)cc6)cc5)cccn34)ccc2c1=O
- inhibition in vivo at 30 mg/kg (Rattus norvegicus [1]): 63%
- inhibition in vivo at 30 mg/kg (Rattus norvegicus [2]): 20%
- IC50 (Gamma-secretase): 0.09 µM
- CLint scaled at 0.2 µM [3]: 214 mL/min/kg

SMILES: CCNC(=O)c1ccc(-c2c(C)nc3c(OCc4ccc(-c5ccccc5C(F)(F)F)cc4)cccn23)cn1
- IC50 (Gamma-secretase): 0.18 µM
- CLint scaled at 0.2 µM [3]: 790 mL/min/kg

SMILES: CCn1c(=O)c2ccc(-c3c(C)nc4c(OCc5ccc(-c6ccc(F)cc6)cc5)cccn34)cc2n1C
- IC50 (Gamma-secretase): > 2 µM

Source: ChEMBL document CHEMBL4622842, “Optimization and biological evaluation of imidazopyridine derivatives as a novel scaffold for γ-secretase modulators with oral efficacy against cognitive deficits in Alzheimer's disease model mice” (Bioorg Med Chem, 2020)
